Measured values taken from ChEMBL document CHEMBL4414574, “Structure-Based Discovery and Development of a Series of Potent and Selective Bromodomain and Extra-Terminal Protein Inhibitors” (J Med Chem, 2019).
The source made the active and inactive calls. No cut-off for these calls is given here.

Tests used:
[1] = Half life in ICR mouse at 10 mg/kg, po administered via gavage measured after 0.25 to 24 hrs by UPLC/MS analysis; format: ADME, organism-based; settings: in vivo
Summary of the method: (§1)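 Male ICR mice dosed orally in 1% DMSO/0.5% HPMC vehicle; plasma or brain drug levels used to derive Tmax, Cmax, AUC0-t, AUC0-inf and T1/2.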

[2] = Half life in human liver microsomes at 1 uM preincubated for 5 mins followed by NADPH addition and measured after 5 to 30 mins by LC/MS/MS analysis; format: ADME, Microsome
[3] = Intrinsic clearance in mouse liver microsomes at 1 uM preincubated for 5 mins followed by NADPH addition and measured after 5 to 30 mins by LC/MS/MS analysis; format: ADME, Microsome; settings: read-out: CLH
Summary of the method: (§2)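 Liver microsomes (0.5 mg/mL) preincubated 5 min at 37 °C with 1 μM compound in 0.1 M phosphate buffer pH 7.4 containing 1 mM EDTA and 5 mM MgCl2; started with 1 mM NADPH; sampled at 0, 5, 10 and 30 min; quenched with cold acetonitrile; parent remaining quantified by LC/MS/MS.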

CYP3A4 = CYP3A4 (Homo sapiens, UniProt P08684); assay: Reversible inhibition of CYP3A4 in human liver microsomes at 10 uM using midazolam or testosterone as substrate preincubated for 5 mins followed by NADPH addition and measured after 20 mins relative to control; format: ADME; settings: probe midazolam or testosterone
Summary of the method: (§3)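 Human liver microsomes 0.2 mg/mL, 100 mM phosphate pH 7.4, 10 μM test compound, probe cocktail (10 μM midazolam, 100 μM testosterone, 10 μM dextromethorphan, 20 μM diclofenac, 100 μM phenacetin, 100 μM mephenytoin); organic solvent <1%; 5 min preincubation at 37 °C, started with NADPH-generating system, 20 min reaction; metabolite formation expressed relative to PBS control.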

[4] = Cmax in ICR mouse at 10 mg/kg, po administered via gavage measured after 0.25 to 24 hrs by UPLC/MS analysis; format: ADME, organism-based; design: dose 10 mg/kg, route oral; settings: in vivo; summary of the method: as §1
Cytochrome P450 1A2 = target: T1, Cytochrome P450 1A2 (Homo sapiens, UniProt P05177); assay: Time-dependent inhibition of CYP1A2 in human liver microsomes at 10 uM using phenacetin as substrate preincubated up to 30 mins followed by NADPH generating system addition and measured after 10 mins; format: ADME
T1 sequence (P05177 whole entry): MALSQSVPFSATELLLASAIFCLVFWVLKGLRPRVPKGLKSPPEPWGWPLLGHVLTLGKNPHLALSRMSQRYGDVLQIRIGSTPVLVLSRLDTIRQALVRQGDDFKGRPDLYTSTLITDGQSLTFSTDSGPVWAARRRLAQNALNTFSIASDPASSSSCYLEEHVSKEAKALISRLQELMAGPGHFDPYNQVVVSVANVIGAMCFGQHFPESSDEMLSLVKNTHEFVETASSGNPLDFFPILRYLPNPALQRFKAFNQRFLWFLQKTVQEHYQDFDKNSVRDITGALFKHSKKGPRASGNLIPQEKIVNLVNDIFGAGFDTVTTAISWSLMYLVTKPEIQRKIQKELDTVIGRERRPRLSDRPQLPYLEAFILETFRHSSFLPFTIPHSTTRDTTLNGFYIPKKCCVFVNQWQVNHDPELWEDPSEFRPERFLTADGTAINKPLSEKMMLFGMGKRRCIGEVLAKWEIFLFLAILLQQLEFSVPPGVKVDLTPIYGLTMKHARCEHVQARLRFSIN
Summary of the method: (§4)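 Human liver microsomes 0.2 mg/mL, 100 mM phosphate pH 7.4, 10 μM test compound, preincubated 0, 5, 10 and 30 min at 37 °C; then NADPH plus probe cocktail (5 μM midazolam, 50 μM testosterone, 5 μM dextromethorphan, 10 μM diclofenac, 50 μM phenacetin, 50 μM S-(+)-mephenytoin) added; 10 min reaction; kobs in units of 10^-4/min.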

Cytochrome P450 3A4 = Cytochrome P450 3A4 (Homo sapiens, UniProt P08684); assay: Time-dependent inhibition of CYP3A4 in human liver microsomes at 10 uM using midazolam or testosterone as substrate preincubated up to 30 mins followed by NADPH generating system addition and measured after 10 mins; format: ADME; summary of the method: as §4
CYP2C19 = CYP2C19 (Homo sapiens, UniProt P33261); assay: Reversible inhibition of CYP2C19 in human liver microsomes at 10 uM using mephenytoin as substrate preincubated for 5 mins followed by NADPH generating system addition and measured after 20 mins relative to control; format: ADME; settings: probe mephenytoin; summary of the method: as §3
[5] = AUC (0 to t) in ICR mouse at 10 mg/kg, po administered via gavage measured after 0.25 to 24 hrs by UPLC/MS analysis; format: ADME, organism-based; design: time 0.25-24 hr, dose 10 mg/kg, route oral; settings: in vivo
Summary of the method: (§5)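 Male ICR mice were dosed orally in 1% DMSO/0.5% HPMC vehicle. Plasma (and brain, where stated) concentrations gave Tmax, Cmax, T1/2, AUC0-t and AUC0-inf.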

[6] = target: Bromodomain-containing protein 4 (Homo sapiens, UniProt O60885); assay: Displacement of 5-FITC labelled (+)-JQ1 from His6-tagged human BRD4 bromodomain 1 expressed in Escherichia coli BL21(DE3) )-codon plus-RIL cells incubated for 4 hrs in dark condition by fluorescence anisotropy binding assay
[7] = Half life in mouse liver microsomes at 1 uM preincubated for 5 mins followed by NADPH addition and measured after 5 to 30 mins by LC/MS/MS analysis; format: ADME, Microsome; settings: mouse liver microsomes
[8] = Tmax in ICR mouse at 10 mg/kg, po administered via gavage measured after 0.25 to 24 hrs by UPLC/MS analysis; format: ADME, organism-based; settings: in vivo
Summary of the method: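 Male ICR mice dosed orally (3, 10 or 100 mg/kg, per line) in 1% DMSO/0.5% HPMC vehicle; plasma drug levels measured.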

Cytochrome P450 2D6 = Cytochrome P450 2D6 (Homo sapiens, UniProt P10635); assay: Time-dependent inhibition of CYP2D6 in human liver microsomes at 10 uM using dextromethorphan as substrate preincubated up to 30 mins followed by NADPH generating system addition and measured after 10 mins; format: ADME; summary of the method: as §4
[9] = AUC (0 to infinity) in ICR mouse at 10 mg/kg, po administered via gavage measured after 0.25 to 24 hrs by UPLC/MS analysis; format: ADME, organism-based; design: dose 10 mg/kg, route oral, time infinity; settings: in vivo; summary of the method: as §5
Cytochrome P450 2C9 = Cytochrome P450 2C9 (Homo sapiens, UniProt P11712); assay: Time-dependent inhibition of CYP2C9 in human liver microsomes at 10 uM using diclofenac as substrate preincubated up to 30 mins followed by NADPH generating system addition and measured after 10 mins; format: ADME; summary of the method: as §4
Cytochrome P450 2C19 = Cytochrome P450 2C19 (Homo sapiens, UniProt P33261); assay: Time-dependent inhibition of CYP2C19 in human liver microsomes at 10 uM using mephenytoin as substrate preincubated up to 30 mins followed by NADPH generating system addition and measured after 10 mins; format: ADME; summary of the method: as §4
[10] = Intrinsic clearance in human liver microsomes at 1 uM preincubated for 5 mins followed by NADPH addition and measured after 5 to 30 mins by LC/MS/MS analysis; format: ADME, Microsome; settings: read-out: CLH; summary of the method: as §2
MM1.S = assay: Antiproliferative activity against human MM1S cells after 72 hrs by CCK8 or SRB assay; format: functional, cell-based
Summary of the method: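 IC50 against MM.1S cell proliferation was taken as the mean of three independent experiments, each run in triplicate, reported with SEM.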

CYP2C9 = CYP2C9 (Homo sapiens, UniProt P11712); assay: Reversible inhibition of CYP2C9 in human liver microsomes at 10 uM using diclofenac as substrate preincubated for 5 mins followed by NADPH generating system addition and measured after 20 mins relative to control; format: ADME; settings: probe diclofenac; summary of the method: as §3
CYP1A2 = CYP1A2 (Homo sapiens, UniProt P05177); assay: Reversible inhibition of CYP1A2 in human liver microsomes at 10 uM using phenacetin as substrate preincubated for 5 mins followed by NADPH generating system addition and measured after 20 mins relative to control; format: ADME; settings: probe phenacetin; summary of the method: as §3
MV4-11 [11] = assay: Antitumor activity against human MV4-11 cells xenografted in Balb/c nude mouse assessed as tumor growth inhibition at 50 mg/kg, po administered once daily and measured twice a week by caliper method relative to control; format: functional; settings: MV4-11, po, read-out: TGI
MV4-11 [12] = assay: Antiproliferative activity against human MV4-11 cells after 72 hrs by CCK8 or SRB assay; format: functional, cell-based
MV4-11 [13] = assay: Induction of apoptosis in human MV4-11 cells assessed as reduction in c-IAP2 level after 24 hrs by Western blot analysis; format: functional, cell-based
MV4-11 [14] = assay: Antitumor activity against human MV4-11 cells xenografted in Balb/c nude mouse assessed as tumor growth inhibition at 100 mg/kg, po administered once daily and measured twice a week by caliper method relative to control; format: functional; settings: MV4-11, po, read-out: TGI
MV4-11 [15] = assay: Induction of apoptosis in human MV4-11 cells assessed as reduction in c-IAP1 level after 24 hrs by Western blot analysis; format: functional, cell-based
RKO = assay: Induction of cell cycle arrest in human RKO cells assessed as increase in accumulation at G1 phase at 100 nM after 24 hrs by propidium iodide staining based flow cytometric analysis; format: functional
MV4-11 [16] = assay: Induction of apoptosis in human MV4-11 cells assessed as increase in cleaved caspase-8 level after 24 hrs by Western blot analysis; format: functional, cell-based
Summary of the method: (§6)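 MV4-11 cells exposed to test agent at the indicated doses for 24 h. Lysates immunoblotted for full-length and cleaved caspase-3, -7, -8 and -9, with GAPDH as the loading reference.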

MV4-11 [17] = assay: Induction of apoptosis in human MV4-11 cells assessed as increase in cleaved caspase-9 level after 24 hrs by Western blot analysis; format: functional, cell-based; summary of the method: as §6
MV4-11 [18] = assay: Induction of apoptosis in human MV4-11 cells after 24 hrs by Annexin V staining based assay; format: functional, cell-based
Homo sapiens = species on record: Homo sapiens; assay: Antiproliferative activity against human TY82 cells after 72 hrs by CCK8 or SRB assay; format: functional, cell-based
MV4-11 [19] = assay: Induction of apoptosis in human MV4-11 cells assessed as reduction in XIAP level after 24 hrs by Western blot analysis; format: functional, cell-based

Sequence of CYP2C19 (P33261 whole entry): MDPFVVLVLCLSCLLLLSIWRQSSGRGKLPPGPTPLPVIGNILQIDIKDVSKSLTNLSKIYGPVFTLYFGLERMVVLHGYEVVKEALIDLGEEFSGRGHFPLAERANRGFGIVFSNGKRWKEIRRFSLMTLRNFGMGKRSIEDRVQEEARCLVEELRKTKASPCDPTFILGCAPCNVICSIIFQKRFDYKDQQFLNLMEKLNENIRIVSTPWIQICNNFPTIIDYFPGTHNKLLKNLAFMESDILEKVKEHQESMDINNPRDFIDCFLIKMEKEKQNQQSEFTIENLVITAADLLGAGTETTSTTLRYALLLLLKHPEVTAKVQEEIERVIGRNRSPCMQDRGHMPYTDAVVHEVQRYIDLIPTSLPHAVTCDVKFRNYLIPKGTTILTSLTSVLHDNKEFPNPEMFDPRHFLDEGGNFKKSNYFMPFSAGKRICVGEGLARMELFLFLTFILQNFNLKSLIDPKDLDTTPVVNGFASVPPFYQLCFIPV
Sequence of Cytochrome P450 2C19 (P33261 whole entry): as above
Sequence of Cytochrome P450 3A4 (P08684 whole entry): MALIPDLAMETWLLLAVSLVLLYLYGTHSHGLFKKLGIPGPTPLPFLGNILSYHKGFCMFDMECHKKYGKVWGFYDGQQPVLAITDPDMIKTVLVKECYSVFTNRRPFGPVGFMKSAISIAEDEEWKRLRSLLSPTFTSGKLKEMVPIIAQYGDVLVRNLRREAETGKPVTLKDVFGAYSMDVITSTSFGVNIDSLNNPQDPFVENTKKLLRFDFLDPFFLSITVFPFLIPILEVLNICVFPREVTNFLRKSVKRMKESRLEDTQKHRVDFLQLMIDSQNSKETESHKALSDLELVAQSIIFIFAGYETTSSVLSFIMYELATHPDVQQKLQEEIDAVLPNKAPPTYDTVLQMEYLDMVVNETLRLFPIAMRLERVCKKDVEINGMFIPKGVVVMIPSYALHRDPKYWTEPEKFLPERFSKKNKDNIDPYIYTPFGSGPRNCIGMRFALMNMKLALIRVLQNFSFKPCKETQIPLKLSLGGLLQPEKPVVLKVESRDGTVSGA
Sequence of CYP3A4 (P08684 whole entry): as above
Sequence of Cytochrome P450 2D6 (P10635 whole entry): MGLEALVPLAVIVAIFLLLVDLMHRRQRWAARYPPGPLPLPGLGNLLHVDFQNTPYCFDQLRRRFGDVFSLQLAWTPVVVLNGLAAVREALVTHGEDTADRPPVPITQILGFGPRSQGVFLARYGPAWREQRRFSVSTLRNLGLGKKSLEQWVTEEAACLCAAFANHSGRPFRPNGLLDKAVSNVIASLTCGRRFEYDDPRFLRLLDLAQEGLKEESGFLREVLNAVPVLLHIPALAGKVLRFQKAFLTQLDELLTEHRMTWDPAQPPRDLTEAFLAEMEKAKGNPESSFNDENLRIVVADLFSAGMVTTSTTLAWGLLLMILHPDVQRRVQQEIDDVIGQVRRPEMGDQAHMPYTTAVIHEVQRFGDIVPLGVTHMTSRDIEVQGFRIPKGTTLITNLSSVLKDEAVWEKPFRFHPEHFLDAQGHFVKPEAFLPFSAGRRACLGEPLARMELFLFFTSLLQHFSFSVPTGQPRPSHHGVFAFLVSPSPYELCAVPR
Sequence of CYP2C9 (P11712 whole entry): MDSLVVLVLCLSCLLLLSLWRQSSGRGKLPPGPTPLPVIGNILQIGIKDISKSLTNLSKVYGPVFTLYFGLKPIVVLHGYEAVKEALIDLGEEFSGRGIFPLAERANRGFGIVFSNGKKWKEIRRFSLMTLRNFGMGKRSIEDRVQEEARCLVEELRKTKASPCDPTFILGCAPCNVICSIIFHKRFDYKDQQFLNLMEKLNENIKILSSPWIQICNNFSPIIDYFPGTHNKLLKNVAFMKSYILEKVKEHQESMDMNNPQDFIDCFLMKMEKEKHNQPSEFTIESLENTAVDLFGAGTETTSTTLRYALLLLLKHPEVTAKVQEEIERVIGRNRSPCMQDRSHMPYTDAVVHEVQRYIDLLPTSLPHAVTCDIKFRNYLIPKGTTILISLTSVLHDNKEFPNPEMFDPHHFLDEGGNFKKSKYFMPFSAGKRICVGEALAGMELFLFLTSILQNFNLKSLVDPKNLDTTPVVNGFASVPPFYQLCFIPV
Sequence of Cytochrome P450 2C9 (P11712 whole entry): as above

Compound `Cc1ccc(-n2nc(C(=O)N3CCN(C)CC3)nc2-c2ccc3c(c2)N(C2CC2)C(C)C(=O)N3C)cc1` (configuration not stated) has a half-life [1] of 1.7 h, a half-life at 1 µM [2] of 1.03 h and a microsomal CLint at 1 µM [3] of 13 µL/min/mg. It also gave an inhibition at 20 min, 10 µM (CYP3A4) of 12%, a Cmax [4] of 1230 ng/mL and a TDI (Cytochrome P450 1A2) of 41 ×10⁻⁴ /min. For the same compound, the TDI (Cytochrome P450 3A4) was 19 ×10⁻⁴ /min, the inhibition at 20 min, 10 µM (CYP2C19) was 17% and the AUC(0-t) [5] was 2740 ng·h/mL. The IC50 [6] was 9.4 nM, the half-life at 1 µM [7] was 1.78 h and the Tmax [8] was 0.3 h. It also gave a TDI (Cytochrome P450 2D6) of 14 ×10⁻⁴ /min, an AUC(0-inf) [9] of 2760 ng·h/mL and a TDI (Cytochrome P450 2C9) of 19 ×10⁻⁴ /min. For the same compound, the TDI (Cytochrome P450 2C19) was “Not Active”, the microsomal CLint at 1 µM [10] was 22 µL/min/mg and the IC50 (MM1.S) was 8 nM. It also gave an inhibition at 20 min, 10 µM (CYP2C9) of 6% and an inhibition at 20 min, 10 µM (CYP1A2) of 2%.

With `Cc1sc2c(c1C)C(c1ccc(Cl)cc1)=N[C@@H](CC(=O)Nc1ccc(O)cc1)c1nnc(C)n1-2` [BIRABRESIB] the inhibition in vivo at 50 mg/kg (MV4-11 [11]) was 71.5%, the Activity (MV4-11 [12]) was “Active” and the Activity (MV4-11 [13]) was “Dose-dependent effect”. The inhibition in vivo at 100 mg/kg (MV4-11 [14]) was 87.5%, the Activity (MV4-11 [15]) was “Dose-dependent effect” and the Activity (RKO) was “Active”. The Activity (MV4-11 [16]) was “Dose-dependent effect”, the Activity (MV4-11 [17]) was “Dose-dependent effect” and the Activity (MV4-11 [18]) was “Active”. The Activity (Homo sapiens) was “Active”, the Activity (MV4-11 [19]) was “Dose-dependent effect” and the IC50 (MM1.S) was 6.3 nM.
